Results taken from ChEMBL document CHEMBL1629555, “Antimalarial activity of phenylthiazolyl-bearing hydroxamate-based histone deacetylase inhibitors” (Antimicrob Agents Chemother, 2008).
Values after ≈ are worked out from the molar mass of the structure shown. Active and inactive are the calls of the source. No cut-off for these calls is given here.

Assays:
Plasmodium falciparum [1] = test: Antimalarial activity against drug-resistant Plasmodium falciparum D6 infected in Aotus lemurinus lemurinus monkey; format: functional, organism-based
Plasmodium falciparum [2] = test: Antimalarial activity against drug-resistant Plasmodium falciparum W2; format: functional, organism-based
Plasmodium falciparum [3] = test: Antimalarial activity against drug-resistant Plasmodium falciparum TM90C2A; format: functional, organism-based
Plasmodium falciparum [4] = test: Antimalarial activity against drug-resistant Plasmodium falciparum TM91C235; format: functional, organism-based
[5] = Cytotoxicity against african green monkey Vero cells by MTT assay; format: cell-based; details: chlorocebus sabaeus, read-out: LC50 (the source's name)
Plasmodium falciparum [6] = test: Antimalarial activity against Plasmodium falciparum infected in mouse RAW264.7 cells; format: functional, organism-based
[7] = Cytotoxicity against mouse RAW264.7 cells by MTT assay; format: cell-based; details: read-out: LD50 (the source's name)
Procedure, shortened: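 LC50 in RAW macrophages was determined by MTT assay, given as the mean of 2–4 experiments with range. Selectivity index = RAW LC50 / lowest P. falciparum IC50.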

[8] = Selectivity index, ratio of LC50 for mouse RAW264.7 cells to IC50 for Plasmodium falciparum; details: RAW264.7 cells
Mus musculus [9] = test: AUC in ICR mouse at 50 mg/kg/day, sc assessed as metabolite W308393 level by LC/MS analysis; format: ADME, organism-based, Plasma; set-up: route subcutaneous; details: in vivo
Procedure, shortened: (§1)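 Male ICR mice, 8 weeks old, got one 50 mg/kg dose either orally or subcutaneously, with three groups of six mice per route. One mouse per group was killed at 15, 30 and 60 min and at 3, 6 and 24 h. Plasma was deproteinized with 2 volumes of acetonitrile and analysed by LC-MS/MS on a C18 column against 0–500 ng/ml standards, with parent and acid metabolite measured in the same sample. Each six-mouse group was treated as one "animal" and fitted to a two-compartment model. AUC was taken by the linear trapezoidal rule extrapolated to infinity, and Cmax and Tmax were read per "animal".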

Mus musculus [10] = test: AUC in ICR mouse at 50 mg/kg/day, po assessed as metabolite W308393 level by LC/MS analysis; format: ADME, organism-based, Plasma; set-up: route oral; details: in vivo; procedure, shortened: as §1
Plasmodium falciparum [11] = test: Antimalarial activity against Plasmodium falciparum infected mouse assessed as reduction in parasitemia at 50 mg/kg, ip; format: functional, organism-based; set-up: dose 50 mg/kg
Plasmodium falciparum [12] = test: Antimicrobial activity against Plasmodium falciparum; format: functional
Procedure, shortened: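 Labeled-hypoxanthine growth inhibition assay against strains W2, D6, TM91C235 and TM90C2A, reporting IC50. Values are single determinations, or the mean of duplicates for some compounds against D6, W2 and C235. Mefloquine and chloroquine served as assay-validity controls.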

Plasmodium falciparum [13] = test: Antimalarial activity against Plasmodium falciparum at 1 nM after 48 hrs; format: functional, organism-based
Procedure, shortened: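 P. falciparum-infected erythrocytes were exposed to 1 nM for 3.5 h, then washed and returned to culture. Growth was scored 48 h later relative to matched untreated controls.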

[14] = molecular target: T1, Histone deacetylase (Plasmodium falciparum 3D7) (UniProt Q7K6A1); test: Inhibition of Plasmodium falciparum 3D7 histone deacetylase infected in human erythrocytes assessed as alteration of histone H3 acetylation at 1.8 to 1000 nM after 3.5 hrs by SDS-PAGE; format: cell-based
T1 sequence (whole entry): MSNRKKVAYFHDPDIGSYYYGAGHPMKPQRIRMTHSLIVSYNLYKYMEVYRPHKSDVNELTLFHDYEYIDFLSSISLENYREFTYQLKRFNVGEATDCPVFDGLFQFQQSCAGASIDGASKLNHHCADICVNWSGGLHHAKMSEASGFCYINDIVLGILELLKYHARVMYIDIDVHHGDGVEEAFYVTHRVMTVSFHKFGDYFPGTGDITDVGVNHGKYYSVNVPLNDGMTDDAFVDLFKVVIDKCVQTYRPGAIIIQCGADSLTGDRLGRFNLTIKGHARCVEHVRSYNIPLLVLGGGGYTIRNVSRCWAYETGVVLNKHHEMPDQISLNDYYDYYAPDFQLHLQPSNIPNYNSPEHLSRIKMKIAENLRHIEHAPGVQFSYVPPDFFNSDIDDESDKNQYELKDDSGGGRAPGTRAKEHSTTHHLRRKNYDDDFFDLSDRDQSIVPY
Procedure, shortened: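 About 3 × 10^9 late-trophozoite 3D7-infected erythrocytes were incubated with compound or DMSO vehicle for 3.5 h at 37°C, with an untreated sample taken at the start. Histones (about 6 × 10^8 parasites per lane) were run on SDS–15% PAGE, with silver stain as the loading check. Western blots were probed with anti-(tetra)acetyl-H4 and anti-(di)acetyl-H3 antisera (1:2,000) and read by ECL.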

[15] = molecular target: T1, Histone deacetylase (Plasmodium falciparum 3D7); test: Inhibition of Plasmodium falciparum 3D7 histone deacetylase infected in human erythrocytes assessed as alteration of histone H3 acetylation at 100 nM after 3.5 hrs by SDS-PAGE; format: cell-based
Procedure, shortened: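 About 3 × 10^9 erythrocytes infected with late-trophozoite P. falciparum 3D7 were exposed to compound or to DMSO vehicle for 3.5 h at 37°C, and an untreated sample was taken at the start. Histones were extracted, about 6 × 10^8 parasites were loaded per lane on SDS–15% PAGE, and loading was checked by silver stain. Western blots were probed with anti-tetraacetyl-H4 and anti-diacetyl-H3 antisera and detected by ECL.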

## Nc1cc(-c2csc(NC(=O)CCCCCCC(=O)NO)n2)ccc1F
Plasmodium falciparum [1]
  IC50: 5.1 nM
Plasmodium falciparum [2]
  IC50: 5 nM
Plasmodium falciparum [3]
  IC50: 3.8 nM
Plasmodium falciparum [4]
  IC50: 2.4 nM

## COc1cccc(-c2csc(NC(=O)CCCCCCC(=O)NO)n2)c1
Plasmodium falciparum [1]
  IC50: 14.9 nM
Plasmodium falciparum [2]
  IC50: 11.3 nM
Plasmodium falciparum [3]
  IC50: 10.3 nM
Plasmodium falciparum [4]
  IC50: 6.2 nM

## Nc1cccc(-c2csc(NC(=O)CCCCCC(=O)NO)n2)c1
Plasmodium falciparum [1]
  IC50: 12.7 nM
Plasmodium falciparum [2]
  IC50: 15.8 nM
Plasmodium falciparum [3]
  IC50: 34.4 nM
Plasmodium falciparum [4]
  IC50: 94.3 nM

## O=C(CCCCCCC(=O)Nc1nc(-c2cccc(F)c2)cs1)NO
Plasmodium falciparum [1]
  IC50: 11.8 nM
Plasmodium falciparum [2]
  IC50: 14.2 nM
Plasmodium falciparum [3]
  IC50: 7.7 nM
Plasmodium falciparum [4]
  IC50: 15.8 nM

## [N-]=[N+]=Nc1cccc(-c2csc(NC(=O)CCCCCCC(=O)NO)n2)c1
Plasmodium falciparum [1]
  IC50: 9.7 nM
Plasmodium falciparum [2]
  IC50: 17.8 nM
Plasmodium falciparum [3]
  IC50: 8.8 nM
Plasmodium falciparum [4]
  IC50: 19.3 nM

## O=C(CCCCCCC(=O)Nc1nc(-c2cccc(O)c2)cs1)NO
Plasmodium falciparum [1]
  IC50: 2.7 nM
Plasmodium falciparum [2]
  IC50: 2.7 nM
Plasmodium falciparum [3]
  IC50: 1.6 nM
Plasmodium falciparum [4]
  IC50: 1.7 nM

## Nc1cccc(-c2cc(C(=O)NCCCCCCC(=O)NO)no2)c1
Plasmodium falciparum [1]
  IC50: 33.2 nM
Plasmodium falciparum [2]
  IC50: 69.8 nM
Plasmodium falciparum [3]
  IC50: 28 nM
Plasmodium falciparum [4]
  IC50: 42.2 nM

## COc1ccc(-c2csc(NC(=O)CCCCCCC(=O)NO)n2)cc1N
[5]
  CC50: 950 nM
Plasmodium falciparum [6]
  IC50: 0.9 nM
Plasmodium falciparum [1]
  IC50: 0.9 nM
Plasmodium falciparum [2]
  IC50: 1.2 nM
Plasmodium falciparum [3]
  IC50: 1 nM
[7]
  CC50: 3200 nM
Plasmodium falciparum [4]
  IC50: 1 nM
[8]
  selectivity ratio: 3560

## O=C(CCCCCCC(=O)Nc1ccccc1)NO [VORINOSTAT]
[5]
  CC50: 950 nM
[7]
  CC50: 2200 nM

## Nc1ccccc1-c1csc(NC(=O)CCCCCCC(=O)NO)n1
Plasmodium falciparum [1]
  IC50: 34.2 nM
Plasmodium falciparum [2]
  IC50: 38.7 nM
Plasmodium falciparum [3]
  IC50: 30.3 nM
Plasmodium falciparum [4]
  IC50: 41.9 nM

## Nc1cccc(-c2csc(C(=O)NCCCCCCC(=O)NO)n2)c1
Plasmodium falciparum [1]
  IC50: 42.4 nM
Plasmodium falciparum [2]
  IC50: 39.5 nM
Plasmodium falciparum [3]
  IC50: 60.7 nM
Plasmodium falciparum [4]
  IC50: 170 nM

## CN(C)c1cccc(-c2csc(NC(=O)CCCCCCC(=O)NO)n2)c1
Plasmodium falciparum [1]
  IC50: 30.5 nM
Plasmodium falciparum [2]
  IC50: 35.7 nM
Plasmodium falciparum [3]
  IC50: 18.5 nM
Plasmodium falciparum [4]
  IC50: 60.8 nM

## O=C(CCCCCCC(=O)Nc1nc(-c2ccsc2)cs1)NO
Plasmodium falciparum [1]
  IC50: 7.5 nM
Plasmodium falciparum [2]
  IC50: 17 nM
Plasmodium falciparum [3]
  IC50: 7.4 nM
Plasmodium falciparum [4]
  IC50: 6.5 nM

## Nc1cccc(-c2csc(NC(=O)CCCCCCC(=O)O)n2)c1
Mus musculus [9]
  AUC: 400 ng·h/mL
Plasmodium falciparum [1]
  IC50: > 1400 nM
Plasmodium falciparum [2]
  IC50: > 1400 nM
Mus musculus [10]
  AUC: 478 ng·h/mL
Plasmodium falciparum [3]
  IC50: 1400 nM
Plasmodium falciparum [4]
  IC50: > 1400 nM

## CCC(=O)CCCCC[C@@H]1NC(=O)[C@H]2CCCCN2C(=O)[C@H]([C@@H](C)CC)NC(=O)[C@H](Cc2cn(OC)c3ccccc23)NC1=O [APICIDIN]
Plasmodium falciparum [11]
  Activity: Active
Plasmodium falciparum [12]
  MIC: 0.125 µg/mL (≈ 0.2 µM)

## C[C@@H]1CC[C@H]2[C@@H](C)C(=O)O[C@@H]3O[C@@]4(C)CC[C@@H]1[C@]32OO4
Plasmodium falciparum [13]
  Activity: Active
[14]
  inhibition: inactive

## O=C(CCCCCCC(=O)Nc1nc(-c2ccccc2)cs1)NO
Plasmodium falciparum [1]
  IC50: 11.8 nM
Plasmodium falciparum [2]
  IC50: 13.4 nM
Plasmodium falciparum [3]
  IC50: 8.8 nM
Plasmodium falciparum [4]
  IC50: 16.7 nM

## Nc1ccc(-c2csc(NC(=O)CCCCCCC(=O)NO)n2)cc1
Plasmodium falciparum [1]
  IC50: 9.8 nM
Plasmodium falciparum [2]
  IC50: 9.4 nM
Plasmodium falciparum [3]
  IC50: 9.9 nM
Plasmodium falciparum [4]
  IC50: 19.6 nM

## CN(CCO)c1ccc(-c2csc(NC(=O)CCCCCCC(=O)NO)n2)cc1N
[5]
  CC50: 950 nM
Plasmodium falciparum [6]
  IC50: 0.81 nM
Plasmodium falciparum [1]
  IC50: 0.8 nM
Plasmodium falciparum [2]
  IC50: 1 nM
Plasmodium falciparum [3]
  IC50: 0.9 nM
[7]
  CC50: 540 nM
Plasmodium falciparum [4]
  IC50: 1 nM
[8]
  selectivity ratio: 670

## Cc1cccc(-c2csc(NC(=O)CCCCCCC(=O)NO)n2)c1
Plasmodium falciparum [1]
  IC50: 3.9 nM
Plasmodium falciparum [2]
  IC50: 7.5 nM
Plasmodium falciparum [3]
  IC50: 6 nM
Plasmodium falciparum [4]
  IC50: 3.6 nM

## Cc1sc(NC(=O)CCCCCCC(=O)NO)nc1-c1cccc(N)c1
Plasmodium falciparum [1]
  IC50: 8 nM
Plasmodium falciparum [2]
  IC50: 7.2 nM
Plasmodium falciparum [3]
  IC50: 4 nM
Plasmodium falciparum [4]
  IC50: 6.1 nM

## O=C(CCCCCCC(=O)Nc1nc(-c2ccc3ccccc3c2)cs1)NO
Plasmodium falciparum [1]
  IC50: 3.3 nM
Plasmodium falciparum [2]
  IC50: 6.4 nM
Plasmodium falciparum [3]
  IC50: 5.9 nM
Plasmodium falciparum [4]
  IC50: 3.1 nM

## Nc1cc(-c2csc(NC(=O)CCCCCCC(=O)NO)n2)ccc1Cl
Plasmodium falciparum [1]
  IC50: 1.7 nM
Plasmodium falciparum [2]
  IC50: 1.7 nM
Plasmodium falciparum [3]
  IC50: 1.6 nM
Plasmodium falciparum [4]
  IC50: 1.4 nM

## CC(/C=C/C(=O)NO)=C\[C@@H](C)C(=O)c1ccc(N(C)C)cc1
[15]
  inhibition: Active

## Nc1cccc(-c2csc(NC(=O)CCCCc3cc(C(=O)NO)no3)n2)c1
Plasmodium falciparum [1]
  IC50: 58.5 nM
Plasmodium falciparum [2]
  IC50: 72.1 nM
Plasmodium falciparum [3]
  IC50: 79.7 nM
Plasmodium falciparum [4]
  IC50: 150 nM
